Assay results from ChEMBL document CHEMBL1944532, “Synthesis and evaluation of anticancer activity of some novel 6-aryl-2-(p-sulfamylphenyl)-pyridazin-3(2H)-ones” (Eur J Med Chem, 2012).
Active and inactive are the calls of the source. The rule behind the calls is not given here.

Tests used:
K562 = experiment: Cytotoxicity against human K562 cells assessed as cell growth at 10 uM after 48 hrs by SRB assay; type: functional; settings: K562, 48 h, read-out: Activity
Outline: (§1)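 NCI primary single-dose screen at 10^-5 M against the ~60 human tumour cell line panel. Cells grown in RPMI-1640 with 5% fetal calf serum and 2 mM L-glutamine and pre-incubated 24 h before compound addition. Compound added from DMSO solution with 48 h exposure. Growth read by sulforhodamine B protein staining.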

KM12 = experiment: Cytotoxicity against human KM12 cells assessed as cell growth at 10 uM after 48 hrs by SRB assay; type: functional; settings: KM12, 48 h, read-out: Activity
Outline: (§2)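 NCI primary single-dose screen at 10^-5 M against the full panel of about 60 human tumor cell lines. Cells were in RPMI-1640 with 5% fetal calf serum and 2 mM L-glutamine and preincubated 24 h. Compound was given in DMSO with 48 h exposure. Growth was estimated by sulforhodamine B protein assay.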

SF-268 = experiment: Cytotoxicity against human SF268 cells assessed as cell growth at 10 uM after 48 hrs by SRB assay; type: functional; settings: SF-268, 48 h, read-out: Activity; outline: as §2
SF-295 [1] = experiment: Cytotoxicity against human SF295 cells assessed as cell growth at 10 uM after 48 hrs by SRB assay; type: functional; settings: SF-295, 48 h, read-out: Activity; outline: as §2
SF-539 = experiment: Cytotoxicity against human SF539 cells assessed as cell growth at 10 uM after 48 hrs by SRB assay; type: functional; settings: SF-539, 48 h, read-out: Activity; outline: as §2
SNB-19 = experiment: Cytotoxicity against human SNB19 cells assessed as cell growth at 10 uM after 48 hrs by SRB assay; type: functional; settings: SNB-19, 48 h, read-out: Activity
Outline: (§3)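 NCI primary one-dose screen at 10^-5 M against the full panel of about 60 human tumour cell lines, run to the NCI Drug Evaluation Branch protocol.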

LOX IMVI = experiment: Cytotoxicity against human LOXIMVI cells assessed as cell growth at 10 uM after 48 hrs by SRB assay; type: functional; settings: read-out: Activity; outline: as §2
MDA-MB-435 [2] = experiment: Cytotoxicity against human MDA-MB-435 cells assessed as cell growth at 10 uM after 48 hrs by SRB assay; type: functional; settings: MDA-MB-435, 48 h, read-out: Activity; outline: as §2
UACC-257 [3] = experiment: Cytotoxicity against human UACC257 cells assessed as cell growth at 10 uM after 48 hrs by SRB assay; type: functional; settings: UACC-257, 48 h, read-out: Activity; outline: as §3
CAKI-1 = experiment: Cytotoxicity against human Caki1 cells assessed as cell growth at 10 uM after 48 hrs by SRB assay; type: functional; settings: CAKI-1, 48 h, read-out: Activity; outline: as §1
CCRF-CEM = experiment: Cytotoxicity against human CCRF-CEM cells after 48 hrs by SRB assay; type: functional
Outline: (§4)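 NCI ~60-line panel in RPMI-1640 with 5% fetal calf serum and 2 mM L-glutamine, pre-incubated 24 h. Compound in DMSO tested at five 10-fold concentrations (10^-4 to 10^-8 M) with 48 h continuous exposure. Growth measured by sulforhodamine B protein assay. GI50 (50% net growth inhibition), TGI (total inhibition) and LC50 (50% net cell death) derived from dose-response.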

MOLT-4 = experiment: Cytotoxicity against human MOLT4 cells after 48 hrs by SRB assay; type: functional; settings: MOLT-4, 48 h
Outline: (§5)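 NCI five-dose screen on the ~60-line human tumor panel. Cells grown in RPMI-1640 with 5% fetal calf serum and 2 mM L-glutamine, seeded at line-dependent density and preincubated 24 h. Compound added from DMSO at 10-fold dilutions from 10^-4 to 10^-8 M, continuous exposure 48 h. Growth read by sulforhodamine B protein stain. GI50, TGI and LC50 derived per line.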

EKVX = experiment: Cytotoxicity against human EKVX cells after 48 hrs by SRB assay; type: functional; outline: as §4
NCI-H460 = experiment: Cytotoxicity against human NCI-H460 cells after 48 hrs by SRB assay; type: functional; settings: NCI-H460, 48 h; outline: as §5
SF-295 [4] = experiment: Cytotoxicity against human SF295 cells after 48 hrs by SRB assay; type: functional; settings: SF-295, 48 h; outline: as §5
SK-MEL-5 = experiment: Cytotoxicity against human SK-MEL-5 cells after 48 hrs by SRB assay; type: functional; settings: SK-MEL-5, 48 h
Outline: (§6)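 NCI 60-cell-line five-dose screen. Cells were grown in 1640 medium with 5% fetal calf serum and 2 mM L-glutamine, with inoculum density set by cell line, and pre-incubated 24 h. Compound in DMSO was added at 10^-4 to 10^-8 M (10-fold steps) with 48 h continuous exposure. Growth was read by SRB protein assay, and GI50, TGI and LC50 were derived from dose-response.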

UACC-257 [5] = experiment: Cytotoxicity against human UACC257 cells after 48 hrs by SRB assay; type: functional; settings: UACC-257, 48 h; outline: as §6
SN12C = experiment: Cytotoxicity against human SN12C cells after 48 hrs by SRB assay; type: functional; outline: as §6
MDA-MB-468 = experiment: Cytotoxicity against human MDA-MB-468 cells after 48 hrs by SRB assay; type: functional; settings: MDA-MB-468, 48 h; outline: as §5
[6] = Toxicity in ip dosed athymic nude mouse assessed as body weight loss after 2 weeks; type: organism-based; settings: in vivo
Outline: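 Maximum tolerated dose determination in athymic nude mice. Single ip injection of 400, 200 or 100 mg/kg, one mouse per dose. Compound solubilized in DMSO. Feed and water ad libitum. Mice observed 2 weeks for body weight loss, lethality and other toxicity signs; sacrificed if weight loss exceeds 20%.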

MDA-MB-231 = experiment: Antitumor activity against human MDA-MB-231 cells implanted in mouse dosed qd for 4 days by formazan dye-based hollow fiber assay; type: functional, organism-based
Outline: (§7)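 Cells grown inside polyvinylidene fluoride hollow fibers; each line implanted into both intraperitoneal and subcutaneous compartments in mice. Compound given ip at two doses on a QD x 4 schedule. Fibers then recovered and viable cell mass measured by formazan dye conversion. Scored 2 per dose giving ≥50% reduction in viable cell mass (%T/C 50).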

MDA-MB-435 [7] = experiment: Antitumor activity against human MDA-MB-435 cells implanted in mouse dosed qd for 4 days by formazan dye-based hollow fiber assay; type: functional, organism-based; outline: as §7
NCI-H522 = experiment: Antitumor activity against human NCI-H522 cells implanted in mouse dosed qd for 4 days by formazan dye-based hollow fiber assay; type: functional, organism-based; outline: as §7
U-251 = experiment: Antitumor activity against human U251 cells implanted in mouse dosed qd for 4 days by formazan dye-based hollow fiber assay; type: functional, organism-based; outline: as §7

CCc1ccc(-c2ccc(=O)n(-c3ccc(S(N)(=O)=O)cc3)n2)cc1
growth at 10 µM (K562): 11%
growth at 10 µM (KM12): 13.6%
growth at 10 µM (SF-268): 42%
growth at 10 µM (SF-295 [1]): 18.4%
growth at 10 µM (SF-539): 43.6%
growth at 10 µM (SNB-19): 57.6%
growth at 10 µM (LOX IMVI): 55.1%
growth at 10 µM (MDA-MB-435 [2]): -17.9%
growth at 10 µM (UACC-257 [3]): 22.3%
growth at 10 µM (CAKI-1): 36.6%
LC50 (CCRF-CEM): > 100 µM
GI50 (CCRF-CEM; read-out: GI50): 0.786 µM
GI50 (CCRF-CEM; read-out: pGI50 (converted)): 0.794 µM
TGI (CCRF-CEM; read-out: pTGI): > 100 µM
LC50 (MOLT-4): > 100 µM
GI50 (MOLT-4; read-out: GI50): 0.573 µM
GI50 (MOLT-4; read-out: pGI50 (converted)): 0.575 µM
TGI (MOLT-4; read-out: pTGI): > 100 µM
LC50 (50% net cell death) (EKVX): > 100 µM
GI50 (EKVX; read-out: GI50): 2.79 µM
GI50 (EKVX; read-out: pGI50 (converted)): 2.82 µM
TGI (EKVX; read-out: pTGI): > 100 µM
LC50 (NCI-H460): 63.1 µM
GI50 (NCI-H460; read-out: GI50): 0.438 µM
GI50 (NCI-H460; read-out: pGI50 (converted)): 0.437 µM
TGI (NCI-H460; read-out: pTGI (converted)): 4.47 µM
LC50 (SF-295 [4]): 75.9 µM
GI50 (SF-295 [4]; read-out: GI50): 0.554 µM
GI50 (SF-295 [4]; read-out: pGI50 (converted)): 0.55 µM
TGI (SF-295 [4]; read-out: pTGI (converted)): 17.4 µM
LC50 (SK-MEL-5): > 100 µM
GI50 (SK-MEL-5; read-out: GI50): 0.453 µM
GI50 (SK-MEL-5; read-out: pGI50 (converted)): 0.457 µM
TGI (SK-MEL-5; read-out: pTGI (converted)): 7.59 µM
LC50 (UACC-257 [5]): > 100 µM
GI50 (UACC-257 [5]; read-out: GI50): > 100 µM
GI50 (UACC-257 [5]; read-out: pGI50 (converted)): > 100 µM
TGI (UACC-257 [5]; read-out: pTGI): > 100 µM
LC50 (SN12C): > 100 µM
GI50 (SN12C; read-out: GI50): 5.84 µM
GI50 (SN12C; read-out: pGI50 (converted)): 5.89 µM
TGI (SN12C; read-out: pTGI): > 100 µM
LC50 (MDA-MB-468): > 100 µM
GI50 (MDA-MB-468; read-out: GI50): 3.18 µM
GI50 (MDA-MB-468; read-out: pGI50 (converted)): 3.16 µM
TGI (MDA-MB-468; read-out: pTGI): > 100 µM
MTD at 336 h [6]: 400 mg/kg
Activity (MDA-MB-231): inactive
Activity (MDA-MB-435 [7]): inactive
Activity (NCI-H522): inactive
Activity (U-251): inactive
